In ChEMBL document CHEMBL1137876, “Synthesis and biological evaluation of novel cytotoxic phospholipids for prostate cancer” (Bioorg Med Chem Lett, 2004):
pIC50: −log10 of the molar value.

How the values were obtained:
CHO = assay: Concentration required to inhibit tumor growth in CHO cells; assay type: functional, cell-based; conditions: Cricetulus griseus
Method in brief: (§1)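 SRB assay. Cells were exposed to compound at 0–100 µM for 96 h, then fixed with 10% trichloroacetic acid, washed five times with water, air dried overnight and stained with SRB. Protein-bound dye was read at 540 nm.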

DU-145 [1] = assay: Concentration required to inhibit proliferation of DU-145 prostate cancer cell lines; assay type: functional, cell-based; conditions: Homo sapiens; method in brief: as §1
[2] = Concentration required to inhibit tumor growth in RH7777 cells; assay type: functional, cell-based; method in brief: as §1
PC-3 [3] = assay: Concentration required to inhibit proliferation of PC-3 prostate cancer cell lines; assay type: functional, cell-based; conditions: Homo sapiens; method in brief: as §1
LNCaP [4] = assay: Concentration required to inhibit proliferation of LNCaP prostate cancer cell lines; assay type: functional, cell-based; conditions: Homo sapiens; method in brief: as §1
[5] = Concentration required to inhibit proliferation of PPC-1 prostate cancer cell lines; assay type: functional, cell-based; conditions: Homo sapiens; method in brief: as §1
[6] = Concentration required to inhibit proliferation of TSU prostate cancer cell lines; assay type: functional, cell-based; conditions: Homo sapiens; method in brief: as §1
LNCaP [7] = assay: Concentration required to inhibit proliferation of LNCaP prostate cancer cell lines; NA denotes not active; assay type: functional, cell-based, Homo sapiens; method in brief: as §1
DU-145 [8] = assay: Concentration required to inhibit proliferation of DU-145 prostate cancer cell lines; NA denotes not active; assay type: functional, cell-based, Homo sapiens; method in brief: as §1
[9] = Concentration required to inhibit proliferation of TSU prostate cancer cell lines; NA denotes not active; assay type: functional, cell-based, Homo sapiens; method in brief: as §1
PC-3 [10] = assay: Concentration required to inhibit proliferation of PC-3 prostate cancer cell lines; NA denotes not active; assay type: functional, cell-based, Homo sapiens; method in brief: as §1

CCCCCCCC/C=C/CCCCCCCCNC(=O)[C@@H](N)CO
pIC50 (CHO): 5.28 | pIC50 (DU-145 [1]): 5.16 | pIC50 [2]: 5.17 | pIC50 (PC-3 [3]): 5.23 | pIC50 (LNCaP [4]): 5.18 | pIC50 [5]: 5.29 | pIC50 [6]: 5.26

CCCCCCCC/C=C/CCCCCCCCC(=O)NCCOP(=O)(O)O
pIC50 (CHO): < 4.30 | pIC50 (DU-145 [1]): < 4.30 | pIC50 [2]: < 4.30 | IC50 (LNCaP [7]): Not Active | pIC50 (PC-3 [3]): < 4.30 | pIC50 [5]: 4.30 | pIC50 [6]: < 4.30

CCCCCCCC/C=C/CCCCCCCCC(=O)NCCO
pIC50 (CHO): < 4.70 | IC50 (DU-145 [8]): Not Active | IC50 [9]: Not Active | pIC50 [2]: < 4.70 | IC50 (PC-3 [10]): Not Active | IC50 (LNCaP [7]): Not Active | pIC50 [5]: < 4.70

CCCCCCCCNC(=O)[C@H](CO)NC(=O)CCCCCCC
pIC50 (CHO): < 4.00 | pIC50 (DU-145 [1]): < 4.00 | pIC50 (PC-3 [3]): 4.09 | pIC50 (LNCaP [4]): < 4.00 | pIC50 [5]: 4.09 | pIC50 [6]: 4.03

O=c1[nH]cc(F)c(=O)[nH]1 [FLUOROURACIL]
pIC50 (LNCaP [4]): 5.31
